# ChEMBL document CHEMBL1125797, “Synthesis, characterization and myocardial uptake of cationic bis(arene)technetium(I) complexes” (J Med Chem, 1991)
# Columns and labels:
# Rattus norvegicus [1] = assay: Biodistribution of compound in rat lungs at 1440 min after intravenous administration; assay type: ADME, organism-based, Lung; details: in vivo, 24 h
# Summary of the method: (§1)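 Rats received the 99mTc complex in normal saline (~12.5 μCi/mL) by lateral tail vein injection at ~25 μCi/kg and were killed by cervical dislocation at the stated time. Tissues were washed with saline, blotted, weighed and γ-counted to give percent injected dose/g. Time-course values are averages of male and female rats.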
# Rattus norvegicus [2] = assay: Biodistribution of compound in rat lungs at 180 min after intravenous administration; assay type: ADME, organism-based, Lung; details: in vivo, 3 h; summary of the method: as §1
# Rattus norvegicus [3] = assay: Biodistribution of compound in rat lungs at 360 min after intravenous administration; assay type: ADME, organism-based, Lung; details: in vivo, 6 h; summary of the method: as §1
# Rattus norvegicus [4] = assay: Biodistribution of compound in rat lungs at 45 min after intravenous administration; assay type: ADME, organism-based, Lung; details: in vivo, 0.75 h; summary of the method: as §1
# Rattus norvegicus [5] = assay: Biodistribution of compound in rat lungs at 5 min after intravenous administration; assay type: ADME, organism-based, Lung; details: in vivo; summary of the method: as §1
# Rattus norvegicus [6] = assay: Biodistribution of compound in rat lungs at 90 min after intravenous administration; assay type: ADME, organism-based, Lung; details: in vivo, 1.5 h; summary of the method: as §1
# Rattus norvegicus [7] = assay: Biodistribution of compound in rat muscle at 1440 min after intravenous administration; assay type: ADME, organism-based, Muscle tissue; details: in vivo, 24 h; summary of the method: as §1
# Rattus norvegicus [8] = assay: Biodistribution of compound in rat muscle at 180 min after intravenous administration; assay type: ADME, organism-based, Muscle tissue; details: in vivo, 3 h; summary of the method: as §1
# Rattus norvegicus [9] = assay: Biodistribution of compound in rat muscle at 360 min after intravenous administration; assay type: ADME, organism-based, Muscle tissue; details: in vivo, 6 h; summary of the method: as §1
# Rattus norvegicus [10] = assay: Biodistribution of compound in rat muscle at 45 min after intravenous administration; assay type: ADME, organism-based, Muscle tissue; details: in vivo, 0.75 h; summary of the method: as §1
# Rattus norvegicus [11] = assay: Biodistribution of compound in rat muscle at 5 min after intravenous administration; assay type: ADME, organism-based, Muscle tissue; details: in vivo; summary of the method: as §1
# Rattus norvegicus [12] = assay: Biodistribution of compound in rat muscle at 90 min after intravenous administration; assay type: ADME, organism-based, Muscle tissue; details: in vivo, 1.5 h; summary of the method: as §1
# Rattus norvegicus [13] = assay: Biodistribution of compound in rat bone at 1440 min after intravenous administration; assay type: ADME, organism-based, Bone element; details: in vivo, 24 h
# Summary of the method: (§2)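 Time course in Sprague-Dawley rats after lateral tail-vein injection of the 99mTc complex in normal saline (~12.5 μCi/mL) at ~25 μCi/kg. Tissues were sampled at the stated times, washed with saline, blotted, weighed and γ-counted to give percent injected dose per g. Values are averages of male and female rats.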
# Rattus norvegicus [14] = assay: Biodistribution of compound in rat bone at 180 min after intravenous administration; assay type: ADME, organism-based, Bone element; details: in vivo, 3 h; summary of the method: as §2
# Rattus norvegicus [15] = assay: Biodistribution of compound in rat bone at 45 min after intravenous administration; assay type: ADME, organism-based, Bone element; details: in vivo, 0.75 h; summary of the method: as §2
# Rattus norvegicus [16] = assay: Biodistribution of compound in rat bone at 5 min after intravenous administration; assay type: ADME, organism-based, Bone element; details: in vivo; summary of the method: as §2
# Rattus norvegicus [17] = assay: Biodistribution of compound in rat bone at 90 min after intravenous administration; assay type: ADME, organism-based, Bone element; details: in vivo, 1.5 h; summary of the method: as §2
# Rattus norvegicus [18] = assay: Biodistribution of compound in rat bone marrow at 1440 min after intravenous administration; assay type: ADME, organism-based; details: in vivo, 24 h; summary of the method: as §2
# Rattus norvegicus [19] = assay: Biodistribution of compound in rat bone marrow at 180 min after intravenous administration; assay type: ADME, organism-based; details: in vivo, 3 h; summary of the method: as §2
# Rattus norvegicus [20] = assay: Biodistribution of compound in rat bone marrow at 360 min after intravenous administration; assay type: ADME, organism-based; details: in vivo, 6 h; summary of the method: as §2
# Rattus norvegicus [21] = assay: Biodistribution of compound in rat bone marrow at 45 min after intravenous administration; assay type: ADME, organism-based; details: in vivo, 0.75 h; summary of the method: as §2
# Rattus norvegicus [22] = assay: Biodistribution of compound in rat bone marrow at 90 min after intravenous administration; assay type: ADME, organism-based; details: in vivo, 1.5 h; summary of the method: as §2
# Rattus norvegicus [23] = assay: Biodistribution of compound in rat bone marrow at 5 min after intravenous administration; assay type: ADME, organism-based; details: in vivo; summary of the method: as §2
# Rattus norvegicus [24] = assay: Biodistribution of compound in rat brain after 5 min of administration; assay type: ADME, organism-based; details: in vivo
# Rattus norvegicus [25] = assay: Biodistribution of compound in rat eye at 1440 min after intravenous administration; assay type: ADME, organism-based; details: in vivo, 24 h; summary of the method: as §2
# Rattus norvegicus [26] = assay: Biodistribution of compound in rat eye at 180 min after intravenous administration; assay type: ADME, organism-based; details: in vivo, 3 h; summary of the method: as §2
# Rattus norvegicus [27] = assay: Biodistribution of compound in rat eye at 360 min after intravenous administration; assay type: ADME, organism-based; details: in vivo, 6 h; summary of the method: as §2
# Rattus norvegicus [28] = assay: Biodistribution of compound in rat eye at 45 min after intravenous administration; assay type: ADME, organism-based; details: in vivo, 0.75 h; summary of the method: as §2
# Rattus norvegicus [29] = assay: Biodistribution of compound in rat eye at 5 min after intravenous administration; assay type: ADME, organism-based; details: in vivo; summary of the method: as §2
# Rattus norvegicus [30] = assay: Biodistribution of compound in rat eye at 90 min after intravenous administration; assay type: ADME, organism-based; details: in vivo, 1.5 h; summary of the method: as §2
# Rattus norvegicus [31] = assay: Biodistribution of compound in rat feces at 1440 min after intravenous administration; assay type: ADME, organism-based; details: in vivo, 24 h
# Rattus norvegicus [32] = assay: Biodistribution of compound in rat feces at 360 min after intravenous administration; assay type: ADME, organism-based; details: in vivo, 6 h
# Rattus norvegicus [33] = assay: Biodistribution of compound in rat liver after 5 min of administration.; assay type: ADME, organism-based; details: in vivo
# Summary of the method: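 Female Sprague-Dawley rats (150–200 g) received the complex in normal saline (~12.5 μCi/mL) through a lateral tail vein at ~25 μCi/kg. Rats were killed by cervical dislocation 5 min after injection. Tissues were washed with saline, blotted, weighed and γ-counted to give percent injected dose/g tissue.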
# Rattus norvegicus [34] = assay: Biodistribution of compound in rat liver at 45 min after intravenous administration; assay type: ADME, organism-based; details: in vivo, 0.75 h; summary of the method: as §1
# Rattus norvegicus [35] = assay: Biodistribution of compound in rat blood at 45 min after intravenous administration; assay type: ADME, organism-based; details: in vivo, 0.75 h; summary of the method: as §2
# Rattus norvegicus [36] = assay: Biodistribution of compound in rat bone at 360 min after intravenous administration; assay type: ADME, organism-based, Bone element; details: in vivo, 6 h; summary of the method: as §2
substance,measurement,setting,value
"Bis(1,2,3,5-tetramethylbenzene)technetium",Dose/g,Rattus norvegicus [1],0.18 % dose/organ
same,Dose/g,Rattus norvegicus [2],0.81 % dose/organ
same,Dose/g,Rattus norvegicus [3],0.7 % dose/organ
same,Dose/g,Rattus norvegicus [4],1.5 % dose/organ
same,Dose/g,Rattus norvegicus [5],1.4 % dose/organ
same,Dose/g,Rattus norvegicus [6],1.17 % dose/organ
same,Dose/g,Rattus norvegicus [7],56 % dose/organ
same,Dose/g,Rattus norvegicus [8],44 % dose/organ
same,Dose/g,Rattus norvegicus [9],31 % dose/organ
same,Dose/g,Rattus norvegicus [10],30 % dose/organ
same,Dose/g,Rattus norvegicus [11],44 % dose/organ
same,Dose/g,Rattus norvegicus [12],42 % dose/organ
same,Dose/g,Rattus norvegicus [13],1.7 % dose/organ
same,Dose/g,Rattus norvegicus [14],2.2 % dose/organ
same,Dose/g,Rattus norvegicus [15],2.6 % dose/organ
same,Dose/g,Rattus norvegicus [16],3.8 % dose/organ
same,Dose/g,Rattus norvegicus [17],3.5 % dose/organ
same,Dose/g,Rattus norvegicus [18],0.1 % dose/organ
same,Dose/g,Rattus norvegicus [19],0.2 % dose/organ
same,Dose/g,Rattus norvegicus [20],0.11 % dose/organ
same,Dose/g,Rattus norvegicus [21],0.24 % dose/organ
same,Dose/g,Rattus norvegicus [22],0.28 % dose/organ
same,Dose/g,Rattus norvegicus [23],0.43 % dose/organ
same,Dose/g,Rattus norvegicus [24],0.02%
same,Dose/g,Rattus norvegicus [25],0.01 % dose/organ
same,Dose/g,Rattus norvegicus [26],0.02 % dose
same,Dose/g,Rattus norvegicus [27],0.022 % dose
same,Dose/g,Rattus norvegicus [28],0.023 % dose
same,Dose/g,Rattus norvegicus [29],0.03 % dose
same,Dose/g,Rattus norvegicus [30],0.021 % dose
same,Dose/g,Rattus norvegicus [31],30 % dose
same,Dose/g,Rattus norvegicus [32],0.3 % dose
same,Dose/g,Rattus norvegicus [33],0.67%
same,Dose/g,Rattus norvegicus [34],4 % dose
same,Dose/ml,Rattus norvegicus [35],0.51 % dose
same,Dose/g,Rattus norvegicus [36],1.4 % dose
